Experimental data reported in ChEMBL document CHEMBL1817562, “Docking and SAR studies of D- and L-isofagomine isomers as human β-glucocerebrosidase inhibitors” (Bioorg Med Chem, 2011).

Tests used:
[1] = biological target: Lactase/phlorizin hydrolase (Rattus norvegicus, UniProt Q02401); experiment: Inhibition of rat intestinal lactase assessed as production of p-nitrophenol by spectrophotometry
[2] = Inhibition of rat intestinal cellobiase assessed as production of p-nitrophenol by spectrophotometry
[3] = biological target: T1, Tissue alpha-L-fucosidase (Bos taurus, UniProt Q2KIM0); experiment: Inhibition of bovine epididymis alpha-L-fucosidase assessed as production of p-nitrophenol by spectrophotometry
T1 sequence (Q2KIM0 whole entry): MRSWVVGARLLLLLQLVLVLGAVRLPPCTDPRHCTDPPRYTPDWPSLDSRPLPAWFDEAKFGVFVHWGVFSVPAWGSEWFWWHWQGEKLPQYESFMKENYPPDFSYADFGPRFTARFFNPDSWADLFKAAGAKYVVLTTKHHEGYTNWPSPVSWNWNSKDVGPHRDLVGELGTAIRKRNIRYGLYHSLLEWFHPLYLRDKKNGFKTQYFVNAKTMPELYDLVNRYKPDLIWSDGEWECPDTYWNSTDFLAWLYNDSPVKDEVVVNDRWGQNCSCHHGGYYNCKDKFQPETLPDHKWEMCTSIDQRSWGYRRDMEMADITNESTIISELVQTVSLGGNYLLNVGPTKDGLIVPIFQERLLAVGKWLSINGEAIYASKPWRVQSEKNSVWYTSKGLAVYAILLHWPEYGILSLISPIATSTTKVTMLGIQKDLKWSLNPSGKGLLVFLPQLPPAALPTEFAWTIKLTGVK
Outline: (§1)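 Commercial enzymes were assayed at their own optimum pH: bovine epididymis α-L-fucosidase pH 5.5, bovine liver β-galactosidase pH 6.8, coffee bean α-galactosidase pH 6.5. Reactions contained 2 mM of the matching p-nitrophenyl glycoside plus enzyme. They were stopped with 400 mM Na2CO3, and released p-nitrophenol was read at 400 nm.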

[4] = biological target: T2, Glucosylceramidase (Bos taurus) (UniProt Q2KHZ8); experiment: Inhibition of bovine liver beta-glucosidase assessed as production of p-nitrophenol using p-nitrophenyl glycoside as substrate at 1000 uM by spectrophotometry
T2 sequence (whole entry): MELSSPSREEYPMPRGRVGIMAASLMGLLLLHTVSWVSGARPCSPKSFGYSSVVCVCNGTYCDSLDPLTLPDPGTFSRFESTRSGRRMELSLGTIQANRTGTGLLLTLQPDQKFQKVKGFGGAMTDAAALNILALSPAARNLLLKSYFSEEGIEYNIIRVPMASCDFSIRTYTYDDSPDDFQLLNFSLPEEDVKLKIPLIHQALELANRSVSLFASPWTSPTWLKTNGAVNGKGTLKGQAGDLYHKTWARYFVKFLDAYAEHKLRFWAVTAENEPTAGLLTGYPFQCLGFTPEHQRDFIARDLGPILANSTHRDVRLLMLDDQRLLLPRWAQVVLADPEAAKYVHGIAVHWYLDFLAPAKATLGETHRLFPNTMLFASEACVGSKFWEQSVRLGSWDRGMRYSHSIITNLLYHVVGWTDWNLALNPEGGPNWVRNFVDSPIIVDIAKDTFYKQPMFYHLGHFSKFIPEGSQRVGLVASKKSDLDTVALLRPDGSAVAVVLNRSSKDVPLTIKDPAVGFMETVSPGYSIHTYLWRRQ

[5] = biological target: T3, Sucrase-isomaltase, intestinal (Rattus norvegicus, UniProt P23739); experiment: Inhibition of rat intestinal sucrase assessed as release of D-glucose at by spectrophotometry
T3 sequence (P23739 1-1013 limits assumed): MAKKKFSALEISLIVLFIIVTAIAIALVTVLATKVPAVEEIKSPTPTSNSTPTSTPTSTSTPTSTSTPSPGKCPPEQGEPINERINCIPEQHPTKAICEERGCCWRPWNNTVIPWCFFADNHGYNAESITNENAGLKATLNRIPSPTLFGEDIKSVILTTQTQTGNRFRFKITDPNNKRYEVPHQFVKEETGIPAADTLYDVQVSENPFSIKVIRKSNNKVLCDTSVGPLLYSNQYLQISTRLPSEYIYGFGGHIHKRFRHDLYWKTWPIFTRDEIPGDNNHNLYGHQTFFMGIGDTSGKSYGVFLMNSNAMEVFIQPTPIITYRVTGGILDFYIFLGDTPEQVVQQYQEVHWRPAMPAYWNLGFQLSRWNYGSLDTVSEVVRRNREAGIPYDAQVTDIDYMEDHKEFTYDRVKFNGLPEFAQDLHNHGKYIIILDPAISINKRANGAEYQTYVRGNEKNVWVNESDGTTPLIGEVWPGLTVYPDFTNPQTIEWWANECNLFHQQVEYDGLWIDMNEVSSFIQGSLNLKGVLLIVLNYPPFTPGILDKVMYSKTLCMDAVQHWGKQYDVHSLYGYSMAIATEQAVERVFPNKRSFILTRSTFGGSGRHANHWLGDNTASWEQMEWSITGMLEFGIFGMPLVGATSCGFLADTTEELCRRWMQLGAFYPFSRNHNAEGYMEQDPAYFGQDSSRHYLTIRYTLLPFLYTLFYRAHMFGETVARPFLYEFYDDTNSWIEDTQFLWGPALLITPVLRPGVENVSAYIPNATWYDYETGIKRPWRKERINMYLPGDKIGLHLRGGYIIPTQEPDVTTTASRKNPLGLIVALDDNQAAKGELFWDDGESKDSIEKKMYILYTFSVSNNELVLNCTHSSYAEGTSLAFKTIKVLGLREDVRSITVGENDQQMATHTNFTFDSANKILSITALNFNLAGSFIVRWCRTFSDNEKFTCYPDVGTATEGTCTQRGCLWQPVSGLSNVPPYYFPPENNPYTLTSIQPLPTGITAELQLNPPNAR
T3 sequence (P23739 1014-1841 limits assumed): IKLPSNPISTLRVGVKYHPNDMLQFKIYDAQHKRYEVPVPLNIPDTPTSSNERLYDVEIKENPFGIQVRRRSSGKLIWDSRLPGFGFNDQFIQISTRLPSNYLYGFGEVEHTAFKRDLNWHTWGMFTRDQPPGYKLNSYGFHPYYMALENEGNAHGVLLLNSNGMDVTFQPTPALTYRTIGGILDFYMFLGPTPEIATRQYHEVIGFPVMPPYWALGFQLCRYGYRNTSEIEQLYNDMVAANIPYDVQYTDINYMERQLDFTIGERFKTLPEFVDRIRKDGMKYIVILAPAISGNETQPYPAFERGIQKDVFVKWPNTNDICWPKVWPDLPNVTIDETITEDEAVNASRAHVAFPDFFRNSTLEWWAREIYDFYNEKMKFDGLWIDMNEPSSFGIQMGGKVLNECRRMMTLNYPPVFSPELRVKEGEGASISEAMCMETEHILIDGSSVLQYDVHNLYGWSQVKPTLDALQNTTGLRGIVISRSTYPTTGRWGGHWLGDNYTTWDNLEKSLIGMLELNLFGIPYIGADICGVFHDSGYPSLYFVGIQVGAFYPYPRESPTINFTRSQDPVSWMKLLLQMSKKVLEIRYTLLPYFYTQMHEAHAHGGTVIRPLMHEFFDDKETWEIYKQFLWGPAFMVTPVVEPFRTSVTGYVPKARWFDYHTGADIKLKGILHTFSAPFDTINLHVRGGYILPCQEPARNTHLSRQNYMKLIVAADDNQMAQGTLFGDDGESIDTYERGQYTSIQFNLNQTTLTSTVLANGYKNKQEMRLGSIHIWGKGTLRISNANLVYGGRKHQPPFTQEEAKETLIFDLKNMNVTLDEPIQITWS

Prunus dulcis = settings: 1000 uM
Coffea = experiment: Inhibition of coffee beans alpha-galactosidase assessed as production of p-nitrophenol at 1000 uM by spectrophotometry
Outline: (§2)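 p-Nitrophenyl glycoside matched to each enzyme, 2 mM, with enzyme at that enzyme's optimum pH: Penicillium decumbens α-L-rhamnosidase pH 4.0, bovine liver β-galactosidase pH 6.8, coffee bean α-galactosidase pH 6.5, jack bean α-mannosidase pH 4.5, snail β-mannosidase pH 4.5. Stopped with 400 mM Na2CO3; released p-nitrophenol read at 400 nm.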

Penicillium decumbens = experiment: Inhibition of Penicillium decumbens alpha-L-rhamnosidase assessed as production of p-nitrophenol at 1000 uM by spectrophotometry; outline: as §2
Helix pomatia = experiment: Inhibition of snail beta-mannosidase assessed as production of p-nitrophenol at 1000 uM by spectrophotometry; outline: as §2
[6] = biological target: T4, Lysosomal acid glucosylceramidase (Homo sapiens) (UniProt P04062); settings: 1000 uM
T4 sequence (whole entry): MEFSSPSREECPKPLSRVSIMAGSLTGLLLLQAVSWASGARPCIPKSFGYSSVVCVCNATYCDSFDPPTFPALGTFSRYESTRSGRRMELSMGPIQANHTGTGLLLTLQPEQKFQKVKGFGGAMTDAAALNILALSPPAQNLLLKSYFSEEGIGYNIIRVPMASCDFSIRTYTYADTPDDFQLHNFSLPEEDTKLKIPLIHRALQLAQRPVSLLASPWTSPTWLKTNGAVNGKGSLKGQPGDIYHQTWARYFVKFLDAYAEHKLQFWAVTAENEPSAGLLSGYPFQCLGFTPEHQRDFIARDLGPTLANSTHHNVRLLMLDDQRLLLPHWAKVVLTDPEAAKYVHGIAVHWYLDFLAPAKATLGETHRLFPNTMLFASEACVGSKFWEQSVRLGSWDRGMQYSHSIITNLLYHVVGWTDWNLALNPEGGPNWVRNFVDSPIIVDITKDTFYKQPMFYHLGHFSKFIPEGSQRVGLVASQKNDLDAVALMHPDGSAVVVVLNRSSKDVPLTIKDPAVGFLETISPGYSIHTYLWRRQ

[7] = biological target: Sucrase-isomaltase, intestinal (Rattus norvegicus) (UniProt P23739); settings: 1000 uM
Sequence of Sucrase-isomaltase, intestinal (Rattus norvegicus) (P23739 1-1013 limits assumed): as the sequence (P23739 1-1013 limits assumed) above
Sequence of Sucrase-isomaltase, intestinal (Rattus norvegicus) (P23739 1014-1841 limits assumed): as the sequence (P23739 1014-1841 limits assumed) above

Canavalia ensiformis = experiment: Inhibition of jack beans alpha-mannosidase assessed as production of p-nitrophenol at 1000 uM by spectrophotometry; outline: as §2
[8] = Inhibition of rat intestinal maltase assessed as production of D-glucose using maltose as substrate after 10 to 30 mins by spectrophotometry
Outline: (§3)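 Enzymes were rice α-glucosidase at pH 5.0 and rat small-intestine brush border membranes (Kessler method) at pH 5.8. Each reaction contained 25 mM maltose and enzyme and was incubated 10–30 min at 37 °C. Reactions were stopped by heating at 100 °C for 3 min, then centrifuged. Released D-glucose was measured with a glucose test reagent by absorbance at 505 nm.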

[9] = Inhibition of rice alpha-glucosidase assessed as production of D-glucose using maltose as substrate after 10 to 30 mins by spectrophotometry; parameters: species or system Oryza sativa; outline: as §3
Rattus norvegicus [10] = organism: Rattus norvegicus; settings: 1000 uM
[11] = biological target: Sucrase-isomaltase, intestinal (Rattus norvegicus) (UniProt P23739); settings: 1000 uM; remark: listed apart in the source
[12] = biological target: Lactase/phlorizin hydrolase (Rattus norvegicus) (UniProt Q02401); settings: 1000 uM
Sequence of Lactase/phlorizin hydrolase (Rattus norvegicus) (Q02401 868-1928 limits assumed): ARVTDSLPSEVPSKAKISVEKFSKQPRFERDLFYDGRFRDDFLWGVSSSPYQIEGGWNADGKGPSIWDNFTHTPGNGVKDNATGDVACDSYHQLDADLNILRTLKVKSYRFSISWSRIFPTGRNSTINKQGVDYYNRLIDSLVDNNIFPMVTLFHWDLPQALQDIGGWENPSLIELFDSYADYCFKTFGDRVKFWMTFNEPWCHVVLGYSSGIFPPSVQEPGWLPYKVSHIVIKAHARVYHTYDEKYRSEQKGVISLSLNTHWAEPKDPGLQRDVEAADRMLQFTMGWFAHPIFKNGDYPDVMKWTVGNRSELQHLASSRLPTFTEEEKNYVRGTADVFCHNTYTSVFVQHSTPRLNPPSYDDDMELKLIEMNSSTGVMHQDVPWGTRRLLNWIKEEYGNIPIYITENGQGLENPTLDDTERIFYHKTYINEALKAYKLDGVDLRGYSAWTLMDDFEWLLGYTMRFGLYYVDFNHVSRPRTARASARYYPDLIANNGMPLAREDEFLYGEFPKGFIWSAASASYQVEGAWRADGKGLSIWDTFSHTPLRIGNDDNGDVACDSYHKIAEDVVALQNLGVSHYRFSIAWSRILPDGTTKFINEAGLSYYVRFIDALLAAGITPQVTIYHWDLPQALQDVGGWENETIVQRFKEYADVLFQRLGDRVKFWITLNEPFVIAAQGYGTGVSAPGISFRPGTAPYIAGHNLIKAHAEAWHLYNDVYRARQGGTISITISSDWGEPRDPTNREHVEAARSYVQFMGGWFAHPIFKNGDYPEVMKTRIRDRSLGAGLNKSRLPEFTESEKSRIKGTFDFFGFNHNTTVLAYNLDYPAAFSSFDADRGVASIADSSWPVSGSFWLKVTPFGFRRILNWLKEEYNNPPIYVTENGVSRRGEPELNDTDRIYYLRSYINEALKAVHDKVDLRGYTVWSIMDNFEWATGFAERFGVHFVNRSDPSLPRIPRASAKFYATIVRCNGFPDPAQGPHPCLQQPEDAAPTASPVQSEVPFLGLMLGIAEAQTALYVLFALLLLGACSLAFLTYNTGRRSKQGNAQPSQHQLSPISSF

Oryza sativa = settings: 1000 uM
[13] = biological target: T5, Beta-galactosidase (Bos taurus) (UniProt Q58D55); experiment: Inhibition of bovine liver beta-galactosidase assessed as production of p-nitrophenol at 1000 uM by spectrophotometry; outline: as §2
T5 sequence (whole entry): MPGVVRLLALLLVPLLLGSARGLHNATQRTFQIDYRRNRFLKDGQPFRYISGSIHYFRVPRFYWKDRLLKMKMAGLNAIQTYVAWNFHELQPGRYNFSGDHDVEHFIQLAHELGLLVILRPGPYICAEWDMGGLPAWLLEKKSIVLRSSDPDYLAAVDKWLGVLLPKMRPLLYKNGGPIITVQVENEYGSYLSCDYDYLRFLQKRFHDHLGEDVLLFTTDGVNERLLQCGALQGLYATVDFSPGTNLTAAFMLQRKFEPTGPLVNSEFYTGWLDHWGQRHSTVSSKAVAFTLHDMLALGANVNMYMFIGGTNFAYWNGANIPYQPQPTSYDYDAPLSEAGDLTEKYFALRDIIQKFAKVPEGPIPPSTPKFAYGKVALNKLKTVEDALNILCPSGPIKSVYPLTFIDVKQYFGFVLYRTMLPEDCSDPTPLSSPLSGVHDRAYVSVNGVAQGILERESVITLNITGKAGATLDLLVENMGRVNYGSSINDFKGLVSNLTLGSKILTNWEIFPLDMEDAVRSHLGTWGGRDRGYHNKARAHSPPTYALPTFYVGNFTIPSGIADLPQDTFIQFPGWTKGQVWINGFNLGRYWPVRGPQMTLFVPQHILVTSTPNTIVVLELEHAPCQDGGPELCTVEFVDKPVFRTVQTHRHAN

Rattus norvegicus [14] = organism: Rattus norvegicus; experiment: Inhibition of rat intestinal cellobiase assessed as production of p-nitrophenol at 1000 uM by spectrophotometry
[15] = Inhibition of coffee beans alpha-galactosidase assessed as production of p-nitrophenol by spectrophotometry; parameters: species or system Coffea; outline: as §1
[16] = biological target: T6, Tissue alpha-L-fucosidase (Bos taurus) (UniProt Q2KIM0); settings: 1000 uM
T6 sequence (whole entry): T1 sequence (Q2KIM0 whole entry)

Beta-galactosidase = biological target: T7, Beta-galactosidase (Bos taurus, UniProt Q58D55); experiment: Inhibition of bovine liver beta-galactosidase assessed as production of p-nitrophenol by spectrophotometry
T7 sequence (Q58D55 whole entry): T5 sequence (whole entry)

[17] = biological target: T3, Sucrase-isomaltase, intestinal; experiment: Inhibition of rat intestinal isomaltase assessed as production of p-nitrophenol at by spectrophotometry
[18] = Inhibition of almond beta-glucosidase assessed as production of p-nitrophenol using p-nitrophenyl glycoside as substrate by spectrophotometry
[19] = Inhibition of rice alpha-glucosidase; parameters: species or system Oryza sativa; outline: as §3
[20] = Inhibition of rat intestinal maltase; outline: as §3

Sequence of Lactase/phlorizin hydrolase (Q02401 868-1928 limits assumed): as the sequence (Q02401 868-1928 limits assumed) above

SMILES | IC50 [1] [µM] | IC50 [2] [µM] | inhibition [4] [%] | IC50 [5] [µM] | inhibition (Prunus dulcis) [%] | inhibition (Coffea) [%] | inhibition (Penicillium decumbens) [%] | inhibition (Helix pomatia) [%] | inhibition [6] [%] | inhibition [7] [%] | inhibition (Canavalia ensiformis) [%] | IC50 [8] [µM] | IC50 [9] [µM] | inhibition (Rattus norvegicus [10]) [%] | inhibition [11] [%] | inhibition (Oryza sativa) [%] | IC50 [15] [µM] | inhibition [16] [%] | IC50 [18] [µM] | also measured
OC[C@@H]1NCC[C@@H](O)[C@H]1O | 122 | 809 | < 50 | 225 | < 50 | < 50 | < 50 | < 50 | < 50 | < 50 | < 50 | 357 | 188 |  |  |  |  |  |  | IC50 [3]: 260 µM
OC[C@H]1NCC[C@@H](O)[C@H]1O |  |  | < 50 |  | < 50 |  | < 50 | < 50 | < 50 | < 50 | < 50 |  |  | < 50 | < 50 | < 50 | 8 | < 50 |  | inhibition [12]: < 50%; inhibition [13]: < 50%; inhibition (Rattus norvegicus [14]): < 50%
OC[C@H]1CNC[C@@H](O)[C@@H]1O [AFEGOSTAT] | 0.12 | 0.3 |  | 531 |  | < 50 | < 50 | < 50 |  |  | < 50 | 653 |  |  |  | < 50 |  | < 50 | 0.98 | IC50 (Beta-galactosidase): 3.6 µM; IC50 [17]: 290 µM
OC[C@@H]1CNC[C@H](O)[C@@H]1O | 90 | 607 | < 50 |  |  |  | < 50 | < 50 | < 50 | < 50 | < 50 |  |  | < 50 | < 50 | < 50 | 450 | < 50 | 983 | inhibition [13]: < 50%
OC[C@H]1NC[C@H](O)[C@@H](O)[C@@H]1O [DUVOGLUSTAT] |  | 327 | < 50 |  |  |  | < 50 | < 50 |  |  | < 50 | 0.65 | 0.03 |  |  |  | 880 |  | 80 | 
OC[C@H]1NCC[C@@H](O)[C@@H]1O [FAGOMINE] |  |  |  | 34 | < 50 | < 50 | < 50 | < 50 |  |  | < 50 | 113 | 320 |  |  |  |  | < 50 |  | IC50 [17]: 37 µM; inhibition [12]: < 50%; inhibition (Rattus norvegicus [14]): < 50%
OCC1(O)CNC[C@H]1O (single isomer, unassigned) |  |  |  |  |  |  |  |  |  |  |  |  |  |  |  |  |  |  |  | Ki [19]: 4 µM; Ki [20]: 6 µM
OC[C@H]1CNC[C@@H](O)[C@H]1O | 0.51 | 4.5 |  |  |  |  | < 50 | < 50 |  | < 50 | < 50 |  |  | < 50 | < 50 | < 50 | 144 | < 50 | 3.2 | IC50 (Beta-galactosidase): 21 µM
